# According to ChEMBL document CHEMBL1151715, “Novel D-xylose derivatives stimulate muscle glucose uptake by activating AMP-activated protein kinase alpha” (J Med Chem, 2008):
# The source made the active and inactive calls.
# Legend:
# L6 [1] = experiment: Effect on [3H]2-deoxy-D-glucose uptake in rat L6 cells at 400 uM relative to control; format: functional
# Summary of the method: (§1)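 L6 myotubes were held in αMEM with 2% FCS and 23.0 mM D-glucose for 24 h. They were then treated with increasing concentrations in medium with 10% FCS and 23.0 mM D-glucose for 7 or 18 h; vehicle controls ran 18 h. After washing, uptake was measured with 0.1 mM dGlc plus 1.3 µCi/mL [3H]dGlc in PBS pH 7.4 for 5 min at room temperature. Ice-cold PBS stop, SDS lysis, scintillation counting; basal rate set to 100%.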
# [2] = Cytotoxicity against rat L6 cells by MTT assay; format: cell-based
# Summary of the method: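 MTT assay on L6 myotubes after the treatment incubations: MTT at 2 mg/mL in αMEM for 30 min at 37 °C, formazan dissolved in DMSO, absorbance read at 570 nm.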
# L6 [3] = experiment: Effect on [3H]2-deoxy-D-glucose uptake in rat L6 cells at 5 uM relative to control; format: functional, cell-based; settings: TDE = time-dependent effect; summary of the method: as §1
# Serum [4] = experiment: Protein binding in fetal calf serum at 5 uM; format: ADME, cell-free, Bos taurus; settings: cattle
# Summary of the method: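 αMEM with 10% FCS was spiked at 4.6–23.0 µM and held 60 min at 37 °C for total concentration. Samples were ultrafiltered through a 10 kDa cutoff (4400g, 60 min), and the filtrate was hexane-extracted and analysed by LC-MS (SIR m/z 432) for free concentration.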
# [5] = Effect on [3H]2-deoxy-D-glucose uptake in human skeletal muscle cells at 150 uM relative to control; format: functional
# L6 [6] = experiment: Increase in GLUT4myc abundance in rat L6 cell membrane at 150 uM after 7 hrs; format: functional, cell-based
# Summary of the method: (§2)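 Myc-tagged GLUT1 or GLUT4 L6 myotubes were preconditioned at 5.5 or 23.0 mM glucose for 24 h, then treated in 10% FCS medium for 7 h (18 h for the 5 µM agent). Insulin was 200 nM for 30 min. Intact cells were labeled with rabbit anti-myc (1:200), fixed in 3% formaldehyde, and given HRP anti-rabbit IgG (1:2000). OPD colour was read at 492 nm.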
# L6 [7] = experiment: Inhibition of [3H]2-deoxy-D-glucose uptake in rat L6 cells at 150 uM in presence of 100 nM wortmannin; format: functional, cell-based
# Summary of the method: (§3)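 L6 myotubes at 23 mM D-glucose received 100 nM wortmannin 30 min before the agents. Treatment ran in 10% FCS medium for 7 h (18 h for the 5 µM agent). A 5-min [3H]dGlc uptake (0.1 mM dGlc, 1.3 µCi/mL) in PBS at room temperature followed, with the vehicle basal rate set to 100%.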
# L6 [8] = experiment: Activation of 5-AMP-induced AMPKalpha in rat L6 cells assessed as […] phosphorylation at 150 uM relative to control; format: cell-based
# Summary of the method: (§4)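 L6 myotubes preconditioned 24 h in αMEM with 2% FCS and 23.0 mM D-glucose, then given fresh medium with 10% (v/v) FCS, 23.0 mM D-glucose and test agent; controls received vehicle. Whole-cell lysates (Tris pH 7.5 with phosphatase and protease inhibitors) were blotted for AMPKα and […]-AMPKα, detected by ECL, and bands quantified by densitometry.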
# L6 [9] = experiment: Increase in GLUT1myc abundance in rat L6 cell membrane at 50 uM after 7 hrs; format: functional, cell-based; summary of the method: as §2
# L6 [10] = experiment: Activation of 5-AMP-induced AMPKalpha in rat L6 cells assessed as […] phosphorylation at 150 uM relative to control in presence of compound C; format: cell-based
# L6 [11] = experiment: Effect on [3H]2-deoxy-D-glucose uptake in rat L6 cells at 150 uM relative to control; format: functional, cell-based; settings: TDE = time-dependent effect; summary of the method: as §1
# L6 [12] = experiment: Effect on [3H]2-deoxy-D-glucose uptake in rat L6 cells at 50 uM relative to control; format: functional, cell-based; settings: TDE = time-dependent effect; summary of the method: as §1
# L6 [13] = experiment: Increase in GLUT1myc abundance in rat L6 cell membrane at 20 mM after 7 hrs; format: functional, cell-based; settings: 150 uM, in the assay text read “at 150 uM” for “at 20 mM”; summary of the method: as §2
# L6 [14] = experiment: Increase in GLUT1myc abundance in rat L6 cell membrane at 5 µM after 18 hrs; format: functional, cell-based; summary of the method: as §2
# L6 [15] = experiment: Increase in GLUT1myc abundance in rat L6 cell membrane at 150 uM after 7 hrs; format: functional, cell-based; summary of the method: as §2
# Homo sapiens [16] = species: Homo sapiens; experiment: Activation of 5-AMP-induced AMPKalpha in human skeletal muscle cells assessed as […] phosphorylation at 150 uM relative to control
# Summary of the method: (§5)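 Primary human skeletal myoblasts from the rectus abdominis of a donor were differentiated into myotubes and treated in medium with 10% (v/v) FCS, 23.0 mM D-glucose and agent, with vehicle controls. Whole-cell lysates were Western blotted for total AMPKα and […]-AMPKα, with ECL detection and densitometry.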
# L6 [17] = experiment: Effect on [3H]2-deoxy-D-glucose uptake in rat L6 cells at 250 uM relative to control; format: functional; summary of the method: as §1
# L6 [18] = experiment: Effect on [3H]2-deoxy-D-glucose uptake in rat L6 cells at 500 uM relative to control; format: functional; summary of the method: as §1
# L6 [19] = experiment: Effect on [3H]2-deoxy-D-glucose uptake in rat L6 cells at 1 mM relative to control; format: functional; summary of the method: as §1
# L6 [20] = experiment: Effect on [3H]2-deoxy-D-glucose uptake in rat L6 cells at 200 uM relative to control; format: functional; summary of the method: as §1
# [21] = Effect on [3H]2-deoxy-D-glucose uptake in human skeletal muscle cells at 5 uM relative to control; format: functional
# L6 [22] = experiment: Increase in GLUT4myc abundance in rat L6 cell membrane at 5 µM after 18 hrs; format: functional, cell-based; summary of the method: as §2
# L6 [23] = experiment: Inhibition of [3H]2-deoxy-D-glucose uptake in rat L6 cells at 5 uM in presence of 100 nM wortmannin; format: functional, cell-based; summary of the method: as §3
# L6 [24] = experiment: Activation of 5-AMP-induced AMPKalpha in rat L6 cells assessed as […] phosphorylation at 5 uM relative to control; format: cell-based; summary of the method: as §4
# Homo sapiens [25] = species: Homo sapiens; experiment: Activation of 5-AMP-induced AMPKalpha in human skeletal muscle cells assessed as […] phosphorylation at 5 uM relative to control; summary of the method: as §5
# Serum [26] = experiment: Free concentration in fetal calf serum at 5 uM; settings: cattle
# L6 [27] = experiment: Increase in GLUT1myc abundance in rat L6 cell membrane at 5 uM after 18 hrs
# L6 [28] = experiment: Activation of 5-AMP-induced AMPKalpha in rat L6 cells assessed as reduction in hexose transport at 5 uM relative to control in presence of compound C; set-up: scale not given: the % may be the effect or the level left
compound,measurement,setting,value
O[C@@H]1[C@@H](O)[C@H](ON2CCCCC2)OC[C@H]1O,fold change (FC),L6 [1],0.94
same,MCC,[2],1 mM
CCSC(SCC)[C@@H]1O[C@H](c2ccccc2)O[C@H](CO)[C@@H]1O,Activity,L6 [3],tde
same,Activity,Serum [4],98%
same,fold change (FC),[5],1.49
same,Activity,L6 [6],Active
same,Activity,L6 [7],Active
same,fold change (FC),L6 [8],5.25
same,Activity,L6 [9],inactive
same,Activity,L6 [10],60%
same,Activity,L6 [11],tde
same,Activity,L6 [12],tde
same,Activity,L6 [13],inactive
same,Activity,L6 [14],inactive
same,Activity,L6 [15],inactive
same,Activity,Homo sapiens [16],Active
CCO[C@H]1[C@@H](CO)O[C@@H](c2ccccc2)O[C@H]1C(SCC)SCC,fold change (FC),L6 [17],1.01
same,MCC,[2],0.6 mM
CCS[C@@H]1OC[C@@H](O)[C@H](O)[C@H]1O,fold change (FC),L6 [18],0.93
same,MCC,[2],1 mM
O[C@@H]1[C@@H](O)[C@@H](OC2=CC=CCO2)OC[C@H]1O,fold change (FC),L6 [19],0.99
same,MCC,[2],5 mM
CCSC(SCC)[C@@H]1O[C@H](c2ccccc2)O[C@@H]2CO[C@H](c3ccccc3)O[C@@H]21,fold change (FC),L6 [20],1.06
same,MCC,[2],50 mM
same,Activity,L6 [3],tde
same,fold change (FC),[21],1.59
same,Activity,L6 [22],Active
same,Activity,L6 [23],Active
same,fold change (FC),L6 [24],4.89
same,Activity,L6 [9],inactive
same,Activity,L6 [11],tde
same,Activity,L6 [12],tde
same,Activity,L6 [14],inactive
same,Activity,L6 [15],inactive
same,Activity,Homo sapiens [25],Active
same,free concentration,Serum [26],100 nM
same,Activity,L6 [27],inactive
same,Activity,L6 [28],48.8%
